{
  "source": "ChEMBL document CHEMBL1150295",
  "about": "“Synthesis and receptor binding properties of 2beta-alkynyl and 2beta-(1,2,3-triazol)substituted 3beta-(substituted phenyl)tropane derivatives” (Bioorg Med Chem, 2008)",
  "key": {"[1]": {"molecular_target": "Sodium-dependent dopamine transporter (Homo sapiens, UniProt Q01959)", "sequence (Q01959 whole entry)": "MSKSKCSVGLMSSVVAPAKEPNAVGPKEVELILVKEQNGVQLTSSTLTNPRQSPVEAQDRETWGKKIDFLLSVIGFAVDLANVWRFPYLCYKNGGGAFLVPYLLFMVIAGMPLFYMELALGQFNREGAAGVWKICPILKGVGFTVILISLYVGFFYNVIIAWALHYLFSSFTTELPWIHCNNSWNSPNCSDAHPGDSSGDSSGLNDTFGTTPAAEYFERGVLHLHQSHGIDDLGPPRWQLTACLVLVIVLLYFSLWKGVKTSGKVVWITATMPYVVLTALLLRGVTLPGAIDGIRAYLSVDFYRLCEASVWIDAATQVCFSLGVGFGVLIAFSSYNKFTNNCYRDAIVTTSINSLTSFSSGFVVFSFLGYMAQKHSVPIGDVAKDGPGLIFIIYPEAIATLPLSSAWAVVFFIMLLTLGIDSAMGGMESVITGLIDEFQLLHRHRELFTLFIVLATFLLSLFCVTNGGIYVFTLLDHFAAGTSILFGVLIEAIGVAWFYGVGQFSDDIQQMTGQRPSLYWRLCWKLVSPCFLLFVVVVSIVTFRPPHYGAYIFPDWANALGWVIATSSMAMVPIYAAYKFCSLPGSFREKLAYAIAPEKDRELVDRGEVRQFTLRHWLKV", "experiment": "Displacement of [3H]WIN-35428 from dopamine transporter", "in_short": "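Competitive radioligand binding at membrane dopamine transporter; 0.5 nM [3H]WIN35,428 final concentration. Mean ± standard error of three or four experiments, each in triplicate.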"}, "[2]": {"molecular_target": "Sodium-dependent noradrenaline transporter (Homo sapiens, UniProt P23975)", "sequence (P23975 whole entry)": "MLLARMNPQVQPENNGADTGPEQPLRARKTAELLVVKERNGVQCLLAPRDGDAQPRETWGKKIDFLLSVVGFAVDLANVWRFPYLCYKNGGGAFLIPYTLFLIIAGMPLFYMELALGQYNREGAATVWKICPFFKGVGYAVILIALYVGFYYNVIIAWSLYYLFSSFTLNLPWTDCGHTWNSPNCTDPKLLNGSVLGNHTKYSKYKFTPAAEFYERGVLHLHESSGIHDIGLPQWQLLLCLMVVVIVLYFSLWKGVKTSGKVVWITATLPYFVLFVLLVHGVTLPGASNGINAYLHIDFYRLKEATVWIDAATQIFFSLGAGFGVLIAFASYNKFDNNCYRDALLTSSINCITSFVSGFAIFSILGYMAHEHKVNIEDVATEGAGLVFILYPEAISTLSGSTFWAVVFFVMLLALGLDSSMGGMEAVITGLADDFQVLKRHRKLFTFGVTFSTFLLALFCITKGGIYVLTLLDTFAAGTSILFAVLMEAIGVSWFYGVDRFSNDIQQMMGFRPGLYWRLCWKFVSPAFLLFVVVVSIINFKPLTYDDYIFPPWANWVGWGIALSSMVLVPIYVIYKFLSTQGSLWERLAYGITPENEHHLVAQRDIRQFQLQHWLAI", "experiment": "Displacement of [3H]nisoxetine from norepinephrine transporter"}, "[3]": {"molecular_target": "Sodium-dependent serotonin transporter (Homo sapiens, UniProt P31645)", "sequence (P31645 whole entry)": "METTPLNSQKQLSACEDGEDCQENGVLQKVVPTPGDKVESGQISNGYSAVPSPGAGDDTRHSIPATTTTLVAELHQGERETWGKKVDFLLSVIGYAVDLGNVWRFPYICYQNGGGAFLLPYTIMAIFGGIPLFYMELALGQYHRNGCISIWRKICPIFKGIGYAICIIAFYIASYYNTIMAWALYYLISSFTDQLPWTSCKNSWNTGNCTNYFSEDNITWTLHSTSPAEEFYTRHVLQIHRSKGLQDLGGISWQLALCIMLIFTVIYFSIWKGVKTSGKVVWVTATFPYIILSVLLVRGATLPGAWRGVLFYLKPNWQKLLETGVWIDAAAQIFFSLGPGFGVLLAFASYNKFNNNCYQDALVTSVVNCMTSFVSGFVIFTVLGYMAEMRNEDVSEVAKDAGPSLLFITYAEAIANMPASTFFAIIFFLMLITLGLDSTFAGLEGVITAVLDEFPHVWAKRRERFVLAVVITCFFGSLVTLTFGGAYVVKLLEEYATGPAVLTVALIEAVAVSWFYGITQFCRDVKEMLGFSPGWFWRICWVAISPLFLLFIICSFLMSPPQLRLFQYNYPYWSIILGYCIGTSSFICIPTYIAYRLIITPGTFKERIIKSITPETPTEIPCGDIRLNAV", "experiment": "Displacement of [3H]paroxetine from serotonin transporter"}, "[4]": {"experiment": "Selectivity for dopamine transporter over norepinephrine transporter"}, "[5]": {"experiment": "Selectivity for dopamine transporter over serotonin transporter"}},
  "data": [
    {"molecule": "C#C[C@H]1[C@@H](c2ccc(C)cc2)C[C@@H]2CC[C@H]1N2C", "values": [
      {"measurement": "IC50", "setting": "[1]", "result": 11, "unit": "nM"},
      {"measurement": "Ki", "setting": "[2]", "result": 150, "unit": "nM"},
      {"measurement": "Ki", "setting": "[3]", "result": 54, "unit": "nM"}
    ]},
    {"molecule": "Cc1ccc([C@H]2C[C@@H]3CC[C@H]([C@H]2C=C(Br)Br)N3C)cc1", "values": [
      {"measurement": "IC50", "setting": "[1]", "result": 0.23, "unit": "nM"},
      {"measurement": "Ki", "setting": "[2]", "result": 3.4, "unit": "nM"},
      {"measurement": "Ki", "setting": "[3]", "result": 39, "unit": "nM"}
    ]},
    {"molecule": "CN1[C@H]2CC[C@@H]1[C@@H](c1cn(Cc3ccccc3)nn1)[C@@H](c1ccc(Cl)cc1)C2", "values": [
      {"measurement": "IC50", "setting": "[1]", "result": 47, "unit": "nM"},
      {"measurement": "Ki", "setting": "[2]", "result": 2560, "unit": "nM"},
      {"measurement": "Ki", "setting": "[3]", "result": 161, "unit": "nM"}
    ]},
    {"molecule": "Cc1ccc([C@H]2C[C@@H]3CC[C@H]([C@H]2C#Cc2ccccc2)N3C)cc1", "values": [
      {"measurement": "IC50", "setting": "[1]", "result": 0.8, "unit": "nM"},
      {"measurement": "Ki", "setting": "[2]", "result": 31, "unit": "nM"},
      {"measurement": "Ki", "setting": "[3]", "result": 730, "unit": "nM"}
    ]},
    {"molecule": "CN1[C@H]2CC[C@@H]1[C@@H](C#Cc1ccc(N)cc1)[C@@H](c1ccc(Cl)cc1)C2", "values": [
      {"measurement": "IC50", "setting": "[1]", "result": 2.2, "unit": "nM"},
      {"measurement": "Ki", "setting": "[2]", "result": 50, "unit": "nM"},
      {"measurement": "Ki", "setting": "[3]", "result": 19, "unit": "nM"}
    ]},
    {"molecule": "C#C[C@H]1[C@@H](c2ccc(Cl)cc2)C[C@@H]2CC[C@H]1N2C", "values": [
      {"measurement": "IC50", "setting": "[1]", "result": 3.6, "unit": "nM"},
      {"measurement": "Ki", "setting": "[2]", "result": 75, "unit": "nM"},
      {"measurement": "Ki", "setting": "[3]", "result": 18, "unit": "nM"}
    ]},
    {"molecule": "CN1[C@H]2CC[C@@H]1[C@@H](c1cn(CCN3CCCCC3)nn1)[C@@H](c1ccc(Cl)cc1)C2", "values": [
      {"measurement": "IC50", "setting": "[1]", "result": 8, "unit": "nM"},
      {"measurement": "Ki", "setting": "[2]", "result": 430, "unit": "nM"},
      {"measurement": "Ki", "setting": "[3]", "result": 138, "unit": "nM"}
    ]},
    {"molecule": "Cc1ccc([C@H]2C[C@@H]3CC[C@H]([C@@H]2C=C(Br)Br)N3C)cc1", "values": [
      {"measurement": "IC50", "setting": "[1]", "result": 3.6, "unit": "nM"},
      {"measurement": "Ki", "setting": "[2]", "result": 55, "unit": "nM"},
      {"measurement": "Ki", "setting": "[3]", "result": 252, "unit": "nM"}
    ]},
    {"molecule": "CN1[C@H]2CC[C@@H]1[C@H](C=C(Br)Br)[C@@H](c1ccc(Cl)cc1)C2", "values": [
      {"measurement": "IC50", "setting": "[1]", "result": 1.4, "unit": "nM"},
      {"measurement": "Ki", "setting": "[2]", "result": 49, "unit": "nM"},
      {"measurement": "Ki", "setting": "[3]", "result": 76, "unit": "nM"}
    ]},
    {"molecule": "CN1[C@H]2CC[C@@H]1[C@@H](C#Cc1ccccc1)[C@@H](c1ccc(Cl)cc1)C2", "values": [
      {"measurement": "IC50", "setting": "[1]", "result": 0.8, "unit": "nM"},
      {"measurement": "Ki", "setting": "[2]", "result": 14, "unit": "nM"},
      {"measurement": "Ki", "setting": "[3]", "result": 81, "unit": "nM"}
    ]},
    {"molecule": "COC(=O)[C@H]1[C@@H](c2ccccc2)C[C@@H]2CC[C@H]1N2C", "values": [
      {"measurement": "IC50", "setting": "[1]", "result": 23, "unit": "nM"},
      {"measurement": "Ki", "setting": "[2]", "result": 556, "unit": "nM"}
    ]},
    {"molecule": "CN1[C@H]2CC[C@@H]1[C@@H](C=C(Br)Br)[C@@H](c1ccc(Cl)cc1)C2", "values": [
      {"measurement": "IC50", "setting": "[1]", "result": 0.32, "unit": "nM"},
      {"measurement": "Ki", "setting": "[2]", "result": 3.5, "unit": "nM"},
      {"measurement": "Ki", "setting": "[3]", "result": 7, "unit": "nM"}
    ]},
    {"molecule": "CN1[C@H]2CC[C@@H]1[C@@H](C#Cc1ccc([N+](=O)[O-])cc1)[C@@H](c1ccc(Cl)cc1)C2", "values": [
      {"measurement": "IC50", "setting": "[1]", "result": 0.9, "unit": "nM"},
      {"measurement": "Ki", "setting": "[2]", "result": 230, "unit": "nM"},
      {"measurement": "Ki", "setting": "[3]", "result": 620, "unit": "nM"},
      {"measurement": "Selectivity ratio", "setting": "[4]", "result": 256},
      {"measurement": "Selectivity ratio", "setting": "[5]", "result": 689}
    ]}
  ]
}
